Measured values collected from several papers.
Each line is one published result; the experiments were not run side by side.
MMP13: Collagenase 3 (MMP13, Homo sapiens, UniProt P45452)
LNPEP: Leucyl-cystinyl aminopeptidase (LNPEP, Homo sapiens, UniProt Q9UIQ6)
CHRM1: Muscarinic acetylcholine receptor M1 (CHRM1, Homo sapiens, UniProt P11229)
CYP3A4: Cytochrome P450 3A4 (CYP3A4, Homo sapiens, UniProt P08684)
SLCO1B1: Solute carrier organic anion transporter family member 1B1 (SLCO1B1, Homo sapiens, UniProt Q9Y6L6)
JAK1: Tyrosine-protein kinase JAK1 (JAK1, Homo sapiens, UniProt P23458)
Kcna3: Potassium voltage-gated channel subfamily A member 3 (Kcna3, Mus musculus, UniProt P16390)
Cruzipain: Cruzipain (Trypanosoma cruzi, UniProt P25779)
PBRM1 bromodomain: Protein polybromo-1, bromodomain (PBRM1, Homo sapiens, UniProt Q86U86)

Compound | target | assay | test system | conditions | IC50
Cc1noc(-c2cc3cc(-c4nc(C(N)=O)[nH]c4C)ccc3[nH]2)n1 | MMP13 | enzyme activity, inhibitor, FRET |  |  | 0.016 µM
O=S(=O)(Nc1cccc(-c2nnn[nH]2)c1)c1c(F)cc(Br)cc1F | LNPEP | enzyme activity, inhibitor, fluorescence |  |  | 7.5 µM
Cn1nc(C(=O)NCc2ccc(C(=O)O)cc2)cc1-c1ccc2[nH]c(-c3cccnc3)cc2c1 | MMP13 | enzyme activity, inhibitor, FRET |  |  | 0.0058 µM
O=C1Nc2ccccc2C1=O | Aldehyde dehydrogenase, mitochondrial (ALDH2, Homo sapiens, UniProt P05091) | enzyme activity, inhibitor, absorbance |  |  | > 160 µM
C[N+]1(C)CCC(OC(=O)C(c2ccccc2)c2ccccc2)CC1 | CHRM1 | ligand displacement, radioligand |  |  | 0.00364 µM
Cc1noc(-c2cc3cc(-c4nc(C(=O)NCc5ccccc5)[nH]c4C)ccc3[nH]2)n1 | MMP13 | enzyme activity, inhibitor, FRET |  |  | 0.0023 µM
O=C(NCCN1CCCC1)c1cc(-c2ccc(CN3CCOCC3)cc2)nc2ccc(F)cc12 | CYP3A4 | enzyme activity, inhibitor | human, liver microsomes |  | > 100 µM
O=C(O)c1cccnc1Nc1cccc(C(F)(F)F)c1 | SLCO1B1 | transporter uptake, inhibitor, fluorescence | CHO | 30 min, pH 7.4 | 3.7 µM
CCC1CN(C(=O)NCC(F)(F)F)CC1NCc1ccc(C)nc1-c1cnc2[nH]ccc2c1 (stereo not shown) | JAK1 | enzyme activity, inhibitor, ADP detection |  |  | 0.5 µM
Nc1nc2ccc(OC(F)(F)F)cc2s1 | Kcna3 | ion current, inhibitor, patch clamp |  |  | 50 µM
O=C(CNC(=O)c1ccccc1)OC(C(=O)Nc1cc(C(F)(F)F)ccc1Cl)c1ccccc1 (stereo not shown) | Cruzipain | enzyme activity, inhibitor |  |  | 7 µM
O=S(=O)(Nc1cccc(-c2nnn[nH]2)c1)c1ccc(Cl)c2nonc12 | LNPEP | enzyme activity, inhibitor, fluorescence |  |  | 0.4 µM
Cc1noc(-c2cc3cc(-c4cc(C(=O)NCc5ccc(C(=O)O)cc5)nn4C)ccc3[nH]2)n1 | MMP13 | enzyme activity, inhibitor, FRET |  |  | 0.00021 µM
Cc1ccc(C(C)C)c(O)c1 | gbr-2 (Haemonchus contortus, UniProt O46124) | ion current, antagonist, two-electrode voltage clamp |  | oocytes | 1200 µM
c1ccc(/C(=N\Nc2nc3ccccc3s2)c2ccccn2)cc1 | E3 ubiquitin-protein ligase Mdm2 (MDM2, Homo sapiens, UniProt Q00987) | protein-protein interaction, inhibitor |  |  | 13 µM
CC/C=C\C/C=C\C/C=C\C/C=C\C/C=C\CCCC(=O)O | Polynucleotide kinase (pseT, Enterobacteria phage T4, UniProt P06855) | enzyme activity, inhibitor |  |  | > 100 µM
Cc1ncsc1-c1ccc(CNC(=O)[C@@H]2C[C@@H](O)CN2C(=O)[C@@H](NC(=O)C2(F)CC2)C(C)(C)C)c(OCCOc2ccc(CN3CCN(c4cc(-c5ccccc5O)nnc4N)CC3)cc2)c1 | PBRM1 bromodomain | cell-free assay, TR-FRET |  |  | 0.504 µM
CC(C)[C@H](CO)Nc1nc(Nc2cccc(Cl)c2)c2ncn(C(C)C)c2n1 | Serine/threonine-protein kinase PAK 4 (PAK4, Homo sapiens, UniProt O96013) | enzyme activity, inhibitor |  | lysate | > 10 µM
CCOc1cc(CC(=O)N[C@@H](CC(C)C)c2ccccc2N2CCCCC2)ccc1C(=O)O | SLCO1B1 | transporter uptake, inhibitor, fluorescence | CHO | 30 min, pH 7.4 | 1.1 µM
CN(C)CC#Cc1ccc2[nH]c3c(c2c1)-c1nc(N)ncc1CCC3 | Dual serine/threonine and tyrosine protein kinase (DSTYK, Homo sapiens, UniProt Q6XUX3) | enzyme activity, inhibitor, radiometric |  |  | > 10 µM
CN1CCN(c2ccc(Nc3ncc4cc(C#N)c(=O)n(C5CCCC5)c4n3)cc2)CC1 | Calcium/calmodulin-dependent protein kinase type II subunit gamma (CAMK2G, Homo sapiens, UniProt Q13555) | enzyme activity, inhibitor |  |  | 3.87 µM
Cc1noc(-c2cc3cc(-c4nc(C(=O)NCc5ccccn5)[nH]c4C)ccc3[nH]2)n1 | MMP13 | enzyme activity, inhibitor, FRET |  |  | 0.0031 µM
CCn1ncc2c1-c1cnc(N)c(c1)O[C@H](C)c1cc(F)ccc1-c1nn(C)nc1C2 | Insulin receptor (INSR, Homo sapiens, UniProt P06213) | enzyme activity, inhibitor, radiometric |  |  | 1.14 µM

Compound | target | assay | test system | conditions | IC50
CCOCc1nc(O)c(-c2nnc(Cc3ccc(Cl)cn3)o2)c(O)c1-c1c(OC)cccc1OC | 5-hydroxytryptamine receptor 4 (HTR4, Homo sapiens, UniProt Q13639) | ligand displacement, radioligand |  |  | > 30 µM
O=C(O[C@H]1[C@@H]2C=CO[C@@H](O[C@@H]3O[C@H](CO)[C@@H](O)[C@H](O)[C@H]3O)[C@@H]2[C@@]2(CO)O[C@@H]12)c1ccc(O)cc1 | SLCO1B1 | transporter uptake, inhibitor, radiometric | HEK293 | 10 min | 200 µM
CCn1c(-c2nc3ccc(C(=O)N4CCCC(N)C4)cc3n2C)cc2ccccc21 (stereo not shown) | CHRM1 | calcium signal, antagonist, fluorescence |  |  | > 15.8 µM
Cn1ccc2ccc(S(=O)(=O)Nc3cccc(-c4nnn[nH]4)c3)cc21 | LNPEP | enzyme activity, inhibitor, fluorescence |  |  | 12.7 µM
NC(=O)c1ccc[n+]([C@@H]2O[C@H](COP(=O)([O-])OP(=O)(O)OC[C@H]3O[C@@H](n4cnc5c(N)ncnc54)[C@H](O)[C@@H]3O)[C@@H](O)[C@H]2O)c1 | Protein mono-ADP-ribosyltransferase PARP8 (Homo sapiens, UniProt Q8N3A8) | enzyme activity, inhibitor |  |  | 377 µM
CCOC(=O)[C@H](CCc1ccccc1)N[C@@H](C)C(=O)N1[C@H](C(=O)O)C[C@@H]2CCC[C@@H]21 | SLCO1B1 | transporter uptake, inhibitor, fluorescence | CHO | 30 min, pH 7.4 | 4 µM
CC(C)c1cc(NC(=O)Nc2ccc(F)c(F)c2)n(-c2ccccc2)n1 | Kir3.1/Kir3.4 (Homo sapiens, UniProt P48544+P48549) | enzyme activity in cells, inhibitor |  |  | 4.1 µM
Fc1ccc(Nc2c(-c3ccccn3)nc3ccc(C4CC4)cn23)cc1 | CYP3A4 | enzyme activity, inhibitor |  |  | 1.6 µM
Oc1ccc(/C=C/c2cc(O)cc(O)c2)cc1 | SLCO1B1 | transporter uptake, inhibitor, fluorescence | CHO | 30 min, pH 7.4 | 11.2 µM
CCCC[C@H](NC(=O)[C@H](C)c1c(C)[nH]c2ccc(O)cc12)c1ncc(-c2cc3ccccc3nc2OC)[nH]1 | Histone deacetylase 11 (HDAC11, Homo sapiens, UniProt Q96DB2) | enzyme activity, inhibitor |  |  | 0.1 µM
Cc1ncc([N+](=O)[O-])n1CCO | SLCO1B1 | transporter uptake, inhibitor, fluorescence | CHO | 30 min, pH 7.4 | > 100 µM
Cc1ncsc1-c1ccc(CNC(=O)[C@@H]2C[C@@H](O)CN2C(=O)[C@@H](NC(=O)C2(F)CC2)C(C)(C)C)c(OCCOCCOCCN2CCN(c3cc(-c4ccccc4O)nnc3N)CC2)c1 | PBRM1 bromodomain | cell-free assay, TR-FRET |  |  | 1.5 µM
CCC1CN(C(=O)NCC(F)(F)F)CC1N(C)c1ncnc2[nH]ccc12 (stereo not shown) | JAK1 | enzyme activity, inhibitor, ADP detection |  |  | 0.93 µM
O=C(N[C@@H](Cc1ccccc1)C(=O)c1noc(-c2ccccc2)n1)[C@H](Cc1ccccc1)NC(=O)N1CCOCC1 | Papain (Carica papaya, UniProt P00784) | enzyme activity, inhibitor |  | pH 6.5, with preincubation | 0.2 µM
O=S(=O)(Nc1cccc(-c2nnn[nH]2)c1)c1ccc(F)c(F)c1 | LNPEP | enzyme activity, inhibitor, fluorescence |  |  | 12.1 µM
Cn1nc(C(=O)NCc2ccc(C(=O)O)cc2)cc1-c1ccc2[nH]c(-c3ccncc3)cc2c1 | MMP13 | enzyme activity, inhibitor, FRET |  |  | 0.00092 µM
Nc1nc(N)c2nc(CNc3ccc(C(=O)NCCc4ccccc4)cc3)cnc2n1 | CYP3A4 | enzyme activity, inhibitor, luciferase |  |  | 11.2 µM
Cc1cc(S(=O)(=O)Nc2cccc(-c3nnn[nH]3)c2)ccc1C(F)(F)F | LNPEP | enzyme activity, inhibitor, fluorescence |  |  | 2.3 µM
CC(C)C(NC(=O)c1ccco1)C(=O)NCC(c1ccco1)N1CCCCC1 (stereo not shown) | Cruzipain | enzyme activity, inhibitor |  |  | 14 µM
O=S(=O)(Nc1cccc(-c2nnn[nH]2)c1)c1ccc(Cl)c(Cl)c1Cl | LNPEP | enzyme activity, inhibitor, fluorescence |  |  | 1.2 µM
O=c1ccc2c(OCCCCOc3ccccc3)c3ccoc3c(O)c2o1 | Kcna3 | ion current, inhibitor, patch clamp |  |  | 0.159 µM
Clc1ccc2[nH]c3c(NCCCN4CCOCC4)ncnc3c2c1 | Cruzipain | enzyme activity, inhibitor |  |  | 13 µM
O=S(=O)(Nc1cccc(-c2nnn[nH]2)c1)c1cc(Br)c(Cl)s1 | LNPEP | enzyme activity, inhibitor, fluorescence |  |  | 1.1 µM
